Results as given in PubChem BioAssay AID588804 (The Scripps Research Institute Molecular Screening Center, 2011).
Calls of active or inactive are those of the source.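 How the source made its calls: active means In either cell panel, a half-cytotoxic dose CC50 of 5 µM or lower marks a compound as cytotoxic; inactive means Both panels show CC50 exceeding 5 µM.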

Assay: cytotoxicity in Neuro-2A cells, dose response, cytotoxicity control for PME-1 inhibitor project, cell-based, WST-1 absorbance, serum-free and serum media (AID 588804)
Details: Neuro-2A viability, 48 h
Outline: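 Test system: Neuro-2A mouse neuroblastoma cells; Incubation: 36 h pre-growth, then 48 h treatment at 37 °C; Measured by: colorimetric WST-1 formazan absorbance; Measure: % surviving cells and CC50 from three-parameter sigmoidal fit; Compound dosing: seven concentrations, fivefold steps, top 10 µM, 1% DMSO; Control set: compound-free cells as high control, no-cell wells as low.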

SMILES | CC50 (with serum) | CC50 (without serum)
CC[C@@]1(c2ccc(Cl)cc2)C(=O)N(C(=O)OC)N1C(=O)OC | > 10 µM (inactive) | > 10 µM (inactive)
CCCOC(=O)N1C(=O)[C@@](CC)(c2ccc(C)cc2)N1C(=O)OCCC | > 10 µM (inactive) | > 10 µM (inactive)
CC[C@@]1(c2ccc(C)cc2)C(=O)N(C(=O)OC(C)C)N1C(=O)OC(C)C | > 10 µM (inactive) | > 10 µM (inactive)
